Experiments:
Assay type in all cases: functional
786-0 = assay: Growth inhibition of human 786-0 cells assessed as growth percentage at 10 uM incubated for 48 hrs by sulforhodamine B assay relative to control; details: 786-0, 48 h, read-out: Activity
Procedure, shortened: (§1)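 NCI-60 one-dose screen: cells in RPMI 1640 with 5% FBS and 2 mM L-glutamine, plated at 5,000–40,000 cells/well and preincubated 24 h at 37 °C, 5% CO2. Compound is added from a DMSO stock to a final 10 µM and incubated 48 h. Cells are TCA-fixed and stained with sulforhodamine B, read at 515 nm. Output is % growth versus untreated control, with a time-zero plate.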

RPMI-8226 = assay: Growth inhibition of human RPMI8226 cells assessed as growth percentage at 10 uM incubated for 48 hrs by sulforhodamine B assay relative to control; details: RPMI-8226, 48 h, read-out: Activity
Procedure, shortened: (§2)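 NCI-60 single-dose screen. Cells were grown in RPMI 1640 with 5% FBS and 2 mM L-glutamine and plated at 5,000–40,000 cells/well. After an overnight preincubation at 37 °C in 5% CO2, compound was added at a final 10 µM from a DMSO stock, with DMSO/PBS controls. After 48 h, cells were TCA-fixed and stained with 0.4% SRB, and absorbance was read at 515 nm. Growth is given as a percentage of untreated control.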

NCI-H23 = assay: Growth inhibition of human NCI-H23 cells assessed as growth percentage at 10 uM incubated for 48 hrs by sulforhodamine B assay relative to control; details: NCI-H23, 48 h, read-out: Activity
Procedure, shortened: (§3)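 NCI-60 one-dose screen. Cells in RPMI 1640 with 5% FBS and 2 mM L-glutamine, seeded at 5,000–40,000 cells/well according to doubling time, and preincubated overnight at 37 °C, 5% CO2. A time-zero plate was TCA-fixed at drug addition. Compound from DMSO stock, final 10 µM, 48 h; DMSO vehicle controls. Fixation with TCA, 10% final (16% for suspension cells). SRB stain, Tris solubilization, A515. Result given as % growth versus untreated cells.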

SF-268 = assay: Growth inhibition of human SF268 cells assessed as growth percentage at 10 uM incubated for 48 hrs by sulforhodamine B assay relative to control; details: SF-268, 48 h, read-out: Activity; procedure, shortened: as §2
SF-295 = assay: Growth inhibition of human SF295 cells assessed as growth percentage at 10 uM incubated for 48 hrs by sulforhodamine B assay relative to control; details: SF-295, 48 h, read-out: Activity; procedure, shortened: as §2
NCI-H322M = assay: Growth inhibition of human NCI-H322M cells assessed as growth percentage at 10 uM incubated for 48 hrs by sulforhodamine B assay relative to control; details: read-out: Activity; procedure, shortened: as §3
SK-MEL-5 = assay: Growth inhibition of human SK-MEL-5 cells assessed as growth percentage at 10 uM incubated for 48 hrs by sulforhodamine B assay relative to control; details: SK-MEL-5, 48 h, read-out: Activity; procedure, shortened: as §2
Malme-3M = assay: Growth inhibition of human MALME-3M cells assessed as growth percentage at 10 uM incubated for 48 hrs by sulforhodamine B assay relative to control; details: read-out: Activity; procedure, shortened: as §3
HOP-92 = assay: Growth inhibition of human HOP92 cells assessed as growth percentage at 10 uM incubated for 48 hrs by sulforhodamine B assay relative to control; details: HOP-92, 48 h, read-out: Activity; procedure, shortened: as §3
HCT-116 = assay: Growth inhibition of human HCT116 cells assessed as growth percentage at 10 uM incubated for 48 hrs by sulforhodamine B assay relative to control; details: HCT-116, 48 h, read-out: Activity; procedure, shortened: as §1
SK-MEL-28 = assay: Growth inhibition of human SK-MEL-28 cells assessed as growth percentage at 10 uM incubated for 48 hrs by sulforhodamine B assay relative to control; details: SK-MEL-28, 48 h, read-out: Activity; procedure, shortened: as §2
OVCAR-4 = assay: Growth inhibition of human OVCAR4 cells assessed as growth percentage at 10 uM incubated for 48 hrs by sulforhodamine B assay relative to control; details: OVCAR-4, 48 h, read-out: Activity; procedure, shortened: as §3
HCC 2998 = assay: Growth inhibition of human HCC2998 cells assessed as growth percentage at 10 uM incubated for 48 hrs by sulforhodamine B assay relative to control; details: HCC 2998, 48 h, read-out: Activity; procedure, shortened: as §1
A549 = assay: Growth inhibition of human A549/ATCC cells assessed as growth percentage at 10 uM incubated for 48 hrs by sulforhodamine B assay relative to control; details: A549, 48 h, read-out: Activity; procedure, shortened: as §1
SW-620 = assay: Growth inhibition of human SW620 cells assessed as growth percentage at 10 uM incubated for 48 hrs by sulforhodamine B assay relative to control; details: SW-620, 48 h, read-out: Activity; procedure, shortened: as §2
SK-OV-3 = assay: Growth inhibition of human SKOV3 cells assessed as growth percentage at 10 uM incubated for 48 hrs by sulforhodamine B assay relative to control; details: SK-OV-3, 48 h, read-out: Activity; procedure, shortened: as §2
ACHN = assay: Growth inhibition of human ACHN cells assessed as growth percentage at 10 uM incubated for 48 hrs by sulforhodamine B assay relative to control; details: read-out: Activity; procedure, shortened: as §1
BT-549 = assay: Growth inhibition of human BT549 cells assessed as growth percentage at 10 uM incubated for 48 hrs by sulforhodamine B assay relative to control; details: BT-549, 48 h, read-out: Activity; procedure, shortened: as §1
RXF 393 = assay: Growth inhibition of human RXF393 cells assessed as growth percentage at 10 uM incubated for 48 hrs by sulforhodamine B assay relative to control; details: RXF 393, 48 h, read-out: Activity; procedure, shortened: as §2
HOP-62 = assay: Growth inhibition of human HOP62 cells assessed as growth percentage at 10 uM incubated for 48 hrs by sulforhodamine B assay relative to control; details: HOP-62, 48 h, read-out: Activity; procedure, shortened: as §3
OVCAR-3 = assay: Growth inhibition of human OVCAR3 cells assessed as growth percentage at 10 uM incubated for 48 hrs by sulforhodamine B assay relative to control; details: OVCAR-3, 48 h, read-out: Activity; procedure, shortened: as §3
MDA-MB-468 = assay: Growth inhibition of human MDA-MB-468 cells assessed as growth percentage at 10 uM incubated for 48 hrs by sulforhodamine B assay relative to control; details: MDA-MB-468, 48 h, read-out: Activity; procedure, shortened: as §3
NCI/ADR-RES = assay: Growth inhibition of human NCI/ADR-RES cells assessed as growth percentage at 10 uM incubated for 48 hrs by sulforhodamine B assay relative to control; details: read-out: Activity; procedure, shortened: as §3
UACC-257 = assay: Growth inhibition of human UACC257 cells assessed as growth percentage at 10 uM incubated for 48 hrs by sulforhodamine B assay relative to control; details: UACC-257, 48 h, read-out: Activity; procedure, shortened: as §2
HT-29 = assay: Growth inhibition of human HT-29 cells assessed as growth percentage at 10 uM incubated for 48 hrs by sulforhodamine B assay relative to control; details: HT-29, 48 h, read-out: Activity; procedure, shortened: as §3
SN12C = assay: Growth inhibition of human SN12C cells assessed as growth percentage at 10 uM incubated for 48 hrs by sulforhodamine B assay relative to control; details: read-out: Activity; procedure, shortened: as §2

| SMILES | growth at 10 µM (786-0) [%] | growth at 10 µM (RPMI-8226) [%] | growth at 10 µM (NCI-H23) [%] | growth at 10 µM (SF-268) [%] | growth at 10 µM (SF-295) [%] | growth at 10 µM (NCI-H322M) [%] | growth at 10 µM (SK-MEL-5) [%] | growth at 10 µM (Malme-3M) [%] | growth at 10 µM (HOP-92) [%] | growth at 10 µM (HCT-116) [%] | growth at 10 µM (SK-MEL-28) [%] | growth at 10 µM (OVCAR-4) [%] | growth at 10 µM (HCC 2998) [%] | growth at 10 µM (A549) [%] | growth at 10 µM (SW-620) [%] | growth at 10 µM (SK-OV-3) [%] | growth at 10 µM (ACHN) [%] | growth at 10 µM (BT-549) [%] | growth at 10 µM (RXF 393) [%] | growth at 10 µM (HOP-62) [%] | further results |
| --- | --- | --- | --- | --- | --- | --- | --- | --- | --- | --- | --- | --- | --- | --- | --- | --- | --- | --- | --- | --- | --- |
| CC(=O)C1=C(C)Nc2nc3ccccc3n2C1c1ccc2c(c1)OCO2 (racemic) | 100 | 96.4 | 106 | 105 | 103 | 98.1 | 102 | 105 | 91 | 98.9 | 107 | 102 | 111 | 99 | 104 | 106 | 110 | 102 | 108 | 94.7 | growth at 10 µM (OVCAR-3): 105%; growth at 10 µM (MDA-MB-468): 109%; growth at 10 µM (NCI/ADR-RES): 102%; growth at 10 µM (UACC-257): 111%; growth at 10 µM (HT-29): 105%; growth at 10 µM (SN12C): 101% |
| CC1=C(C(=O)OCc2ccccc2)C(c2ccc3c(c2)OCO3)NC(=O)N1 (racemic) | 99.1 | 89.1 | 101 | 99.8 | 95.3 | 104 | 89.8 | 101 | 92.3 | 88.3 | 110 | 91 | 116 | 106 | 109 | 105 | 99.4 | 80.2 | 102 | 114 | growth at 10 µM (OVCAR-3): 119%; growth at 10 µM (MDA-MB-468): 92%; growth at 10 µM (NCI/ADR-RES): 97.7%; growth at 10 µM (UACC-257): 103%; growth at 10 µM (HT-29): 109%; growth at 10 µM (SN12C): 101% |
| CC(=O)N1C(=S)NC(C)=C(C(=O)OCc2ccccc2)C1c1ccc2c(c1)OCO2 (racemic) | 96.8 | 54.8 | 94 | 73.8 | 96.4 | 101 | 91.2 | 91.6 | 73.3 | 41.4 | 102 | 99.3 | 110 | 95.6 | 65.3 | 79.2 | 95.5 | 88.8 | 101 | 75.5 | growth at 10 µM (OVCAR-3): 104%; growth at 10 µM (MDA-MB-468): 78.9%; growth at 10 µM (NCI/ADR-RES): 95.3%; growth at 10 µM (UACC-257): 77.7%; growth at 10 µM (HT-29): 52.2%; growth at 10 µM (SN12C): 54.5% |
| COCCOC(=O)C1=C(C)NC(=O)NC1c1ccc2c(c1)OCO2 (racemic) | 102 | 101 | 92 | 98 | 98.5 | 107 | 100 | 99.8 | 112 | 107 | 112 | 94.4 | 101 | 101 | 97 | 98.8 | 107 | 106 | 94.6 | 108 | growth at 10 µM (OVCAR-3): 110%; growth at 10 µM (MDA-MB-468): 106%; growth at 10 µM (NCI/ADR-RES): 104%; growth at 10 µM (UACC-257): 103%; growth at 10 µM (HT-29): 102%; growth at 10 µM (SN12C): 102% |
| CC1=C(C(=O)OCC(C)C)C(c2ccc3c(c2)OCO3)NC(=O)N1 (racemic) | 104 | 99.9 | 102 | 101 | 99.5 | 115 | 101 | 99.8 | 102 | 105 | 113 | 104 | 108 | 109 | 113 | 108 | 105 | 99.4 | 101 | 114 | growth at 10 µM (OVCAR-3): 117%; growth at 10 µM (MDA-MB-468): 100%; growth at 10 µM (NCI/ADR-RES): 106%; growth at 10 µM (UACC-257): 103%; growth at 10 µM (HT-29): 105%; growth at 10 µM (SN12C): 105% |
| CC(=O)C1=C(C)NC(=O)NC1c1ccc2c(c1)OCO2 (racemic) | 105 | 103 | 101 | 107 | 106 | 104 | 100 | 104 | 102 | 108 | 115 | 108 | 107 | 103 | 104 | 103 | 108 | 112 | 95.2 | 103 | growth at 10 µM (OVCAR-3): 115%; growth at 10 µM (MDA-MB-468): 105%; growth at 10 µM (NCI/ADR-RES): 106%; growth at 10 µM (UACC-257): 107%; growth at 10 µM (HT-29): 104%; growth at 10 µM (SN12C): 102% |
| CC(=O)N1C(=S)NC(C)=C(C(=O)OCC(C)C)C1c1ccc2c(c1)OCO2 (racemic) | 95.1 | 54.8 | 97.1 | 100 | 101 | 102 | 100 | 108 | 80.6 | 93.5 | 105 | 79.6 | 110 | 95.9 | 97.3 | 100 | 105 | 86.1 | 106 | 91.9 | growth at 10 µM (OVCAR-3): 96.8%; growth at 10 µM (MDA-MB-468): 94.9%; growth at 10 µM (NCI/ADR-RES): 97%; growth at 10 µM (UACC-257): 99.5%; growth at 10 µM (HT-29): 104%; growth at 10 µM (SN12C): 94.8% |

— ChEMBL document CHEMBL4406880, “Design, synthesis, and bioactivity of dihydropyrimidine derivatives as kinesin spindle protein inhibitors” (Bioorg Med Chem, 2019)
